By MIC is commonly meant the lowest concentration that inhibits growth of the organism.

The source of these data is ChEMBL document CHEMBL4814044, “Design and synthesis, biological evaluation of bis-(1,2,3- and 1,2,4)-triazole derivatives as potential antimicrobial and antifungal agents” (2021).

What all share (format): functional
Experiment [1] has as its system Aspergillus niger. Description: Antifungal activity against Aspergillus niger MTCC 404 assessed as zone of inhibition at 24 uM incubated for 2 days by cross streak plate method. The conditions noted are these: MTCC 404, 48 h, time 2 day, read-out: IZ. Put shortly:
(§1)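 Fungal strain (A. niger MTCC 404 or S. cerevisiae MTCC 1344) was incubated with the compound for 2 days at 37 °C. Growth inhibition was then assessed by the cross streak plate method.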

The test system of experiment [2] is Saccharomyces cerevisiae. The experiment can be described thus: Antifungal activity against Saccharomyces cerevisiae MTCC 1344 assessed as zone of inhibition at 24 uM incubated for 2 days by cross streak plate method. As to conditions: MTCC 1344, 48 h, time 2 day, read-out: IZ. Put shortly: as §1
Experiment [3] relates to Aspergillus niger. Description: Antifungal activity against Aspergillus niger MTCC 404 assessed as zone of inhibition at 36 uM incubated for 2 days by cross streak plate method. As to conditions: MTCC 404, 48 h, time 2 day, read-out: IZ. Put shortly:
as §1

For experiment [4], the system named is Aspergillus niger. Description: Antifungal activity against Aspergillus niger MTCC 404 assessed as zone of inhibition at 48 uM incubated for 2 days by cross streak plate method. As to conditions: MTCC 404, 48 h, time 2 day, read-out: IZ. Put shortly:
as §1

For experiment [5], the system named is Saccharomyces cerevisiae. The experiment can be described thus: Antifungal activity against Saccharomyces cerevisiae MTCC 1344 assessed as zone of inhibition at 36 uM incubated for 2 days by cross streak plate method. The conditions noted are these: MTCC 1344, 48 h, time 2 day, read-out: IZ. Put shortly:
(§2)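 S. cerevisiae MTCC 1344 cultures were incubated for 2 days at 37 °C and then tested by the cross streak plate method.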

The subject of experiment [6] is Saccharomyces cerevisiae. The experiment can be described thus: Antifungal activity against Saccharomyces cerevisiae MTCC 1344 assessed as zone of inhibition at 48 uM incubated for 2 days by cross streak plate method. As to conditions: MTCC 1344, 48 h, time 2 day, read-out: IZ. Summed up:
as §2

In experiment [7] the test system is Staphylococcus aureus. The experiment can be described thus: Antibacterial activity against Staphylococcus aureus MTCC 96 assessed as bacterial growth inhibition by microdilution method. Put shortly:
(§3)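 Broth microdilution against Gram-positive and Gram-negative strains. The endpoint is the minimal inhibitory concentration, in µg/ml.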

Experiment [8] concerns Bacillus subtilis. The experiment can be described thus: Antibacterial activity against Bacillus subtilis MTCC 441 assessed as bacterial growth inhibition by microdilution method. Summed up:
as §3
(Broth dilution looks for growth in wells or tubes with falling amounts of substance.)

In experiment [9] the test system is Pseudomonas aeruginosa. Description: Antibacterial activity against Pseudomonas aeruginosa MTCC 424 assessed as bacterial growth inhibition by microdilution method. Summed up:
as §3

The test system of experiment [10] is Escherichia coli. Description: Antibacterial activity against Escherichia coli MTCC 443 assessed as bacterial growth inhibition by microdilution method. Put shortly: as §3
In experiment [11] the test system is Aspergillus niger. The experiment can be described thus: Antifungal activity against Aspergillus niger MTCC 404 assessed as zone of inhibition at 16 uM incubated for 2 days by cross streak plate method. As to conditions: MTCC 404, 48 h, time 2 day, read-out: IZ. Put shortly: as §1
Experiment [12] concerns Aspergillus niger. The experiment can be described thus: Antifungal activity against Aspergillus niger MTCC 404 assessed as zone of inhibition at 32.1 uM incubated for 2 days by cross streak plate method. The conditions noted are these: MTCC 404, 48 h, time 2 day, read-out: IZ. Summed up: as §1
Experiment [13] relates to Saccharomyces cerevisiae. The experiment can be described thus: Antifungal activity against Saccharomyces cerevisiae MTCC 1344 assessed as zone of inhibition at 16 uM incubated for 2 days by cross streak plate method. As to conditions: MTCC 1344, 48 h, time 2 day, read-out: IZ. Put shortly:
as §1

In experiment [14] the test system is Saccharomyces cerevisiae. Description: Antifungal activity against Saccharomyces cerevisiae MTCC 1344 assessed as zone of inhibition at 32.1 uM incubated for 2 days by cross streak plate method. As to conditions: MTCC 1344, 48 h, time 2 day, read-out: IZ. Put shortly: as §2
A short description of experiment [15]: Antioxidant activity assessed as DPPH radical scavenging activity.
For experiment [16], the system named is Aspergillus niger. Description: Antifungal activity against Aspergillus niger MTCC 404 assessed as zone of inhibition at 15.6 uM incubated for 2 days by cross streak plate method. As to conditions: MTCC 404, 48 h, time 2 day, read-out: IZ. Summed up:
as §1

The test system of experiment [17] is Aspergillus niger. Description: Antifungal activity against Aspergillus niger MTCC 404 assessed as zone of inhibition at 23.4 uM incubated for 2 days by cross streak plate method. The conditions noted are these: MTCC 404, 48 h, time 2 day, read-out: IZ. Summed up:
as §1

Experiment [18] relates to Aspergillus niger. The experiment can be described thus: Antifungal activity against Aspergillus niger MTCC 404 assessed as zone of inhibition at 31.2 uM incubated for 2 days by cross streak plate method. The conditions noted are these: MTCC 404, 48 h, time 2 day, read-out: IZ. Summed up: as §1
For experiment [19], the system named is Saccharomyces cerevisiae. The experiment can be described thus: Antifungal activity against Saccharomyces cerevisiae MTCC 1344 assessed as zone of inhibition at 15.6 uM incubated for 2 days by cross streak plate method. As to conditions: MTCC 1344, 48 h, time 2 day, read-out: IZ. Summed up: as §1
The subject of experiment [20] is Saccharomyces cerevisiae. Description: Antifungal activity against Saccharomyces cerevisiae MTCC 1344 assessed as zone of inhibition at 23.4 uM incubated for 2 days by cross streak plate method. The conditions noted are these: MTCC 1344, 48 h, time 2 day, read-out: IZ. Put shortly:
as §1

For experiment [21], the system named is Saccharomyces cerevisiae. Description: Antifungal activity against Saccharomyces cerevisiae MTCC 1344 assessed as zone of inhibition at 31.2 uM incubated for 2 days by cross streak plate method. The conditions noted are these: MTCC 1344, 48 h, time 2 day, read-out: IZ. Summed up:
as §1

Active and inactive are the calls of the source. The rule behind the calls is not given here.

Take `Clc1ccc(COC(Cn2ccnc2)c2ccc(Cl)cc2Cl)c(Cl)c1` (stereo not drawn) [MICONAZOLE]: the zone of inhibition at 24 µM in [1] and in experiment [2] was 8 mm each time. The zone of inhibition at 36 µM in experiment [3] turned out to be 10 mm; in [5], 9 mm. Besides, the zone of inhibition at 48 µM in experiment [4] and in experiment [6] was 12 mm in each case.
As for `O=C(CSc1nnc(-c2ccccc2OCc2cn(-c3ccccc3)nn2)n1-c1ccccc1)c1ccc(Br)cc1`, the MIC was found to be 7.9 µg/mL in experiment [7], 4.1 µg/mL in [8], 7.5 µg/mL in experiment [9] and 10 µg/mL in experiment [10]. In addition, the zone of inhibition at 16 µM in experiment [11] was determined as 1.5 mm; in [13], 2 mm. Also, the zone of inhibition at 24 µM in [1] and in experiment [2] was 2 mm in each case. Further, the zone of inhibition at 32.1 µM in experiment [12] and in experiment [14] was 3 mm in each case. The outcome in [15] was inactive.
Take `O=C(CSc1nnc(-c2ccccc2OCc2cn(-c3ccccc3)nn2)n1Cc1ccccc1)c1ccc(Br)cc1`: the MIC came to 3.9 µg/mL in experiment [7], 4.2 µg/mL in experiment [8], 8.8 µg/mL in experiment [9] and 4.5 µg/mL in experiment [10]. For the same molecule, the results for the zone of inhibition at 15.6 µM in [16] and in experiment [19] were 5 mm and 6 mm, respectively. Further, the zone of inhibition at 23.4 µM in experiment [17] came to 7.4 mm; in experiment [20], 6.5 mm. Besides, the zone of inhibition at 31.2 µM turned out to be 7.6 mm in [18] and 7 mm in [21]. Moreover, the result in [15] was inactive.
